Measured values taken from ChEMBL document CHEMBL4477241, “Structure-Activity Relationship Studies for Enhancer of Zeste Homologue 2 (EZH2) and Enhancer of Zeste Homologue 1 (EZH1) Inhibitors” (J Med Chem, 2016).

Columns and labels:
[1] = biological target: Histone-lysine N-methyltransferase EZH2 (Homo sapiens, UniProt O75530+Q15022+Q15910); assay: Inhibition of EZH2 histone methyltransferase activity of EZH2/EED/SUZ12 protein complex (unknown origin) using histone H3 peptide as substrate (21 to 44 residues) in presence of [3H]-S-adenosylmethionine after 2 hrs by scintillation proximity assay
Chain of Histone-lysine N-methyltransferase EZH2 (Q15910 whole entry, the tested form may be a part, one chain of several): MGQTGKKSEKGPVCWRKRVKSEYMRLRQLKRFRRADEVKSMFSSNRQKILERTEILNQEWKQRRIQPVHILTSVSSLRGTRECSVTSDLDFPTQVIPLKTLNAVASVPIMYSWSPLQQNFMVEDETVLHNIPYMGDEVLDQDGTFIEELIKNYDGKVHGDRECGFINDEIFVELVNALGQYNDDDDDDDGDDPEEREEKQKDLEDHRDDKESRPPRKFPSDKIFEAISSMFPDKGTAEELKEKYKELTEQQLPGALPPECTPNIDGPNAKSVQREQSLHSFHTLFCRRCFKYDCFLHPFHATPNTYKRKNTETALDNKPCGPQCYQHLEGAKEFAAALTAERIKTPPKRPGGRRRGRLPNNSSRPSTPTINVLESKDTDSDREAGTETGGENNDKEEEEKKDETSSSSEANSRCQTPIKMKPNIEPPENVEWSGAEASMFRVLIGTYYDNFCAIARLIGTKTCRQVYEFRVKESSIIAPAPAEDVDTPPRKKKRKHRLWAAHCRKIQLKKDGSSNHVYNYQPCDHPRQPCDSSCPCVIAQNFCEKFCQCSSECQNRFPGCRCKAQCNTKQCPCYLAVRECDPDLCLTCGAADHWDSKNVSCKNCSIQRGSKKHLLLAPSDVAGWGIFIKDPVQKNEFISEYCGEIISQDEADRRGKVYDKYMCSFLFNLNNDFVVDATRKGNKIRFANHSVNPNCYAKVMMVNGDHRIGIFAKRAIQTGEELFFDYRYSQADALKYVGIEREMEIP
How it was run: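 20 nM EZH2 trimeric complex with 2 μM 3H-SAM and 1 μM biotinylated H3(21–44) in 20 mM Tris-HCl pH 8, 5 mM DTT, 0.01% Triton X-100. Incubated 1 h at 23 °C, quenched with guanidine hydrochloride, then 2 h streptavidin flash-plate capture. Activity scaled between no-compound and no-enzyme counts.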

[2] = biological target: T1, Histone-lysine N-methyltransferase EZH1 (Homo sapiens, UniProt Q92800); assay: Inhibition of EZH1 histone methyltransferase activity of EZH1/EED/SUZ12/RBBP4/AEBP2 protein complex (unknown origin) using histone H3 peptide as substrate (21 to 44 residues) in presence of [3H]-S-adenosylmethionine after 2 hrs by scintillation proximity assay
T1 sequence (Q92800 whole entry): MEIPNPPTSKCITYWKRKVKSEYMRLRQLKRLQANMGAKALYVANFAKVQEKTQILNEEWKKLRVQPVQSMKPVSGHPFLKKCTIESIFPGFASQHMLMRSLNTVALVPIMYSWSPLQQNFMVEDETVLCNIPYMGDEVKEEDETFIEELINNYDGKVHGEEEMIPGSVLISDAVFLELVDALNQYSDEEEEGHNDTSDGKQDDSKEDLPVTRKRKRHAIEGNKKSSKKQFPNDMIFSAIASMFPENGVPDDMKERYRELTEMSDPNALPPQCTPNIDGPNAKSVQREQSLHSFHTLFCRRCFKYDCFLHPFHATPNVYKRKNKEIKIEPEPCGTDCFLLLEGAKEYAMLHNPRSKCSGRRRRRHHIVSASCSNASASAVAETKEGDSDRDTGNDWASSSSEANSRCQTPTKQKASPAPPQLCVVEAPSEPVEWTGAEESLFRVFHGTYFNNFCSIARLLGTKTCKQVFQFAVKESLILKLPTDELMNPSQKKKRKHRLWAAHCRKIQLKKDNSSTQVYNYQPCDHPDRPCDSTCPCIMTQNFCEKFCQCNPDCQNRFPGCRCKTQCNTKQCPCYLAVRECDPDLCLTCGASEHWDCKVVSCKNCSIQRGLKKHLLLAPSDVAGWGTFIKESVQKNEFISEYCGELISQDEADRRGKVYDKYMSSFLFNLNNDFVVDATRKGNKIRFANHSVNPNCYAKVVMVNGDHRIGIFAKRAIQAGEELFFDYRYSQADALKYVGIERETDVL
How it was run: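 10 nM EZH1 pentameric complex with 4 μM 3H-SAM and 1 μM biotinylated H3(21–44) in 20 mM Tris-HCl pH 8, 5 mM DTT, 0.01% Triton X-100. Reaction run 1 h at 23 °C, stopped with guanidine hydrochloride, then captured 2 h on a streptavidin flash plate. Counts normalized to no-compound (100%) and no-enzyme (0%) controls.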

IC50 [1]	IC50 [2]	SMILES
< 10 nM	–	CCCc1cc(C)[nH]c(=O)c1CNC(=O)c1cc(-c2ccc(N3CCN(C(C)C)CC3)nc2)cc2c1cnn2C(C)C
384 nM	> 2500 nM	CCCc1cc(C)[nH]c(=O)c1CNC(=O)c1cc(-c2ccc(N3CCN(C(C)C)CC3)nc2)cc2nn(C(C)C)cc12
57 nM	> 2500 nM	CCCc1cc(C)[nH]c(=O)c1CNC(=O)c1cc(-c2ccc(N3CCN(C(C)C)CC3)nc2)cc2c1cnn2CC1CCC1
< 10 nM	–	CCCc1cc(C)[nH]c(=O)c1CNC(=O)c1cc(-c2ccc(N3CCN(C(C)C)CC3)nc2)cc2c1cnn2C1CCCCC1
540 nM	> 5000 nM	CCCc1cc(C)[nH]c(=O)c1CNC(=O)c1cc(-c2ccc(N3CCN(C(C)C)CC3)nc2)c2cnn(C(C)C)c2c1
1110 nM	> 5000 nM	CCCCC(CC)Cn1ncc2c(C(=O)NCc3c(CCC)cc(C)[nH]c3=O)cc(-c3ccc(N4CCN(C(C)C)CC4)nc3)cc21 (stereo unspecified)
25 nM	394 nM	CCCc1cc(C)[nH]c(=O)c1CNC(=O)c1cc(-c2ccc(N3CCN(C(C)C)CC3)nc2)cc2c1cnn2CCCCCCO
–	> 2500 nM	Cc1cc(C)c(CNC(=O)c2cc(-c3ccc(N4CCN(C(C)C)CC4)nc3)cc3c2cnn3C(C)C)c(=O)[nH]1
117 nM	> 2500 nM	CCCc1cc(C)[nH]c(=O)c1CNC(=O)c1cc(-c2ccc(N3CCN(C(C)C)CC3)nc2)cc2c1cnn2C1CCCCCC1
< 10 nM	127 nM	CCCc1cc(C)[nH]c(=O)c1CNC(=O)c1cc(-c2ccc(N3CCN(C(C)C)CC3)nc2)cc2c1cnn2C(C)(C)C
190 nM	> 2500 nM	CCCc1cc(C)[nH]c(=O)c1CNC(=O)c1cc(-c2ccc(N3CCN(C(C)C)CC3)nc2)cc2c1cnn2C
< 10 nM	126 nM	CCCc1cc(C)[nH]c(=O)c1CNC(=O)c1cc(-c2ccc(N3CCN(C(C)C)CC3)nc2)cc2c1cnn2C(CC)CC
< 10 nM	211 nM	Cc1cc(CC(C)C)c(CNC(=O)c2cc(-c3ccc(N4CCN(C(C)C)CC4)nc3)cc3c2cnn3C(C)C)c(=O)[nH]1
< 10 nM	88 nM	CCCc1cc(C)[nH]c(=O)c1CNC(=O)c1cc(-c2ccc(N3CCN(CC)CC3)nc2)cc2c1cnn2C(C)C
< 10 nM	108 nM	CCCc1cc(C)[nH]c(=O)c1CNC(=O)c1cc(-c2ccc(N3CCN(C(C)C)CC3)nc2)cc2c1cnn2C1CCCC1
697 nM	> 2500 nM	CCCc1cc(C)[nH]c(=O)c1CNC(=O)c1cc(-c2ccc(N3CCN(C(C)C)CC3)nc2)cc2c1cnn2CC1CCCCC1
> 10000 nM	> 10000 nM	Cc1cc(C(C)(C)C)[nH]c(=O)c1CNC(=O)c1cc(-c2ccc(N3CCN(C(C)C)CC3)nc2)cc2c1cnn2C(C)C
149 nM	> 2500 nM	CCCc1cc(C)[nH]c(=O)c1CNC(=O)c1cc(-c2ccc(N3CCN(C(C)C)CC3)nc2)cc2c1cnn2CC1CCCC1
280 nM	> 5000 nM	CCCc1cc(C)[nH]c(=O)c1CNC(=O)c1cc(-c2ccc(N3CCN(C(C)C)CC3)nc2)cc2c1cnn2Cc1ccccc1
> 1250 nM	> 2500 nM	CCCc1cc(C)[nH]c(=O)c1CNC(=O)c1cc(-c2ccc(N3CCN(C(C)C)CC3)nc2)cc2c1cnn2CCC1CCCCC1

Further lines, the compound ahead of its results:

SMILES	IC50 [1]	IC50 [2]
CCc1cc(C)c(CNC(=O)c2cc(-c3ccc(N4CCN(C(C)C)CC4)nc3)cc3c2cnn3C(C)C)c(=O)[nH]1	73 nM	> 5000 nM
CC(C)N1CCN(c2ccc(-c3cc(C(=O)NCc4ccc[nH]c4=O)c4cnn(C(C)C)c4c3)cn2)CC1	> 5000 nM	> 5000 nM
CCCc1cc(C)[nH]c(=O)c1CNC(=O)c1nn(C(C)C)c2ccc(-c3ccc(N4CCN(C(C)C)CC4)nc3)cc12	> 5000 nM	> 5000 nM
CCCc1cc(C)[nH]c(=O)c1CNC(=O)c1cc(-c2ccc(C(F)(F)F)cn2)cc2c1cnn2C(C)C	64 nM	> 5000 nM
CCCc1cc(C)[nH]c(=O)c1CNC(=O)c1nn(C(C)C)c2cc(-c3ccc(N4CCN(C(C)C)CC4)nc3)ccc12	> 5000 nM	> 5000 nM
Cc1[nH]c(=O)c(CNC(=O)c2cc(-c3ccc(N4CCN(C(C)C)CC4)nc3)cc3c2cnn3C(C)C)c(C)c1C	328 nM	> 5000 nM
Cc1[nH]c(=O)c(CNC(=O)c2cc(-c3ccc(N4CCN(C(C)C)CC4)nc3)cc3c2cnn3C(C)C)c2c1CCC2	32 nM	> 2500 nM
CCC(C)c1cc(C)c(CNC(=O)c2cc(-c3ccc(N4CCN(C(C)C)CC4)nc3)cc3c2cnn3C(C)C)c(=O)[nH]1 (stereo unspecified)	32 nM	> 1250 nM
CCCc1cc(C)[nH]c(=O)c1CNC(=O)c1cc(-c2ccccc2)cc2c1cnn2C(C)C	41 nM	> 1250 nM
CCCc1cc(C)[nH]c(=O)c1CNC(=O)c1cnn2c(-c3ccc(N4CCN(C(C)C)CC4)nc3)cccc12	> 5000 nM	> 5000 nM
Cc1[nH]c(=O)c(CNC(=O)c2cc(-c3ccc(N4CCN(C(C)C)CC4)nc3)cc3c2cnn3C(C)C)c2c1CCCC2	> 2500 nM	> 2500 nM
CCCc1cc(C)[nH]c(=O)c1CNC(=O)c1cc(-c2ccccn2)cc2c1cnn2C(C)C	24 nM	681 nM
Cc1cc(O)c(CNC(=O)c2cc(-c3ccc(N4CCN(C(C)C)CC4)nc3)cc3c2cnn3C(C)C)c(=O)[nH]1	> 10000 nM	> 10000 nM
CC(C)N1CCN(c2ccc(-c3cc(C(=O)NC4CC(C)(C)NC(C)(C)C4)c4cnn(C(C)C)c4c3)cn2)CC1	> 10000 nM	> 10000 nM
CCc1c(C)c[nH]c(=O)c1CNC(=O)c1cc(-c2ccc(N3CCN(C(C)C)CC3)nc2)cc2c1cnn2C(C)C	1020 nM	> 5000 nM
CCCc1cc(C)[nH]c(=O)c1CNC(=O)c1cc(-c2ccc(F)cc2)cc2c1cnn2C(C)C	48 nM	> 1250 nM
Cc1cc(C(C)C)c(CNC(=O)c2cc(-c3ccc(N4CCN(C(C)C)CC4)nc3)cc3c2cnn3C(C)C)c(=O)[nH]1	< 10 nM	320 nM
CCCc1cc(C)[nH]c(=O)c1CNC(=O)c1cc(-c2ccc(C(F)(F)F)cc2)cc2c1cnn2C(C)C	66 nM	> 1250 nM
Cc1cc(C2CCCC2)c(CNC(=O)c2cc(-c3ccc(N4CCN(C(C)C)CC4)nc3)cc3c2cnn3C(C)C)c(=O)[nH]1	< 10 nM	86 nM
CCCc1cc(C)[nH]c(=O)c1CNC(=O)c1cn2ccc(-c3ccc(N4CCN(C(C)C)CC4)nc3)cc2n1	> 10000 nM	> 10000 nM
Cc1ncc(CNC(=O)c2cc(-c3ccc(N4CCN(C(C)C)CC4)nc3)cc3c2cnn3C(C)C)c(=O)[nH]1	> 2300 nM	> 10000 nM
CCCc1cc(C)[nH]c(=O)c1CNC(=O)c1cccn2c(-c3ccc(N4CCN(C(C)C)CC4)nc3)cnc12	> 5000 nM	> 5000 nM
CC(C)N1CCN(c2ccc(-c3cc(C(=O)NCc4cnc[nH]c4=O)c4cnn(C(C)C)c4c3)cn2)CC1	> 10000 nM	> 10000 nM
Cc1cc(-c2ccccc2)[nH]c(=O)c1CNC(=O)c1cc(-c2ccc(N3CCN(C(C)C)CC3)nc2)cc2c1cnn2C(C)C	> 10000 nM	> 10000 nM
Cc1[nH]c(=O)[nH]c(=O)c1CNC(=O)c1cc(-c2ccc(N3CCN(C(C)C)CC3)nc2)cc2c1cnn2C(C)C	> 10000 nM	> 10000 nM
CCCc1cc(C)[nH]c(=O)c1CNC(=O)c1cc(-c2ccc(F)cn2)cc2c1cnn2C(C)C	22 nM	773 nM
CCCc1cc(C)[nH]c(=O)c1CNC(=O)c1cc(-c2ccc(N3CCNCC3)nc2)cc2c1cnn2C(C)C	< 10 nM	60 nM
